A selection: hits, their analogues and other compounds. The true share with any hit is near 1.7%.
LMPTP inh – LMPTP (human) inhibition; inhibition, % at 20 µM; recombinant LMPTP-A, OMFP fluorogenic substrate, fluorescence intensity; 360,000 tested, 0.22% active;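 active = compounds that cut the enzyme signal by at least half of the control window in the single-dose screen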
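Assay system: LMPTP-A phosphatase enzyme | Input: 0.625 nM enzyme | Also added: Fluorogenic phosphatase substrate OMFP at 400 µM final | Compound dosing: One test concentration per compound, 20 µM, with 3% DMSO overall | Schedule: 50 min enzyme reaction at room temperature, protected from light | Signal: Fluorescence intensity | Benchmarks: no-enzyme and uninhibited controls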
STEP block – STEP (human) phosphatase inhibition; P54829; recombinant STEP, OMFP fluorogenic substrate, fluorescence; inhibition, % at 20 µM; 360,000 tested, 0.25% active; AID 588621;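 active = inhibition at 20 µM, scaled per plate between control wells, above about 37%, limit read from the data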
Target sequence (P54829 whole entry, looked up): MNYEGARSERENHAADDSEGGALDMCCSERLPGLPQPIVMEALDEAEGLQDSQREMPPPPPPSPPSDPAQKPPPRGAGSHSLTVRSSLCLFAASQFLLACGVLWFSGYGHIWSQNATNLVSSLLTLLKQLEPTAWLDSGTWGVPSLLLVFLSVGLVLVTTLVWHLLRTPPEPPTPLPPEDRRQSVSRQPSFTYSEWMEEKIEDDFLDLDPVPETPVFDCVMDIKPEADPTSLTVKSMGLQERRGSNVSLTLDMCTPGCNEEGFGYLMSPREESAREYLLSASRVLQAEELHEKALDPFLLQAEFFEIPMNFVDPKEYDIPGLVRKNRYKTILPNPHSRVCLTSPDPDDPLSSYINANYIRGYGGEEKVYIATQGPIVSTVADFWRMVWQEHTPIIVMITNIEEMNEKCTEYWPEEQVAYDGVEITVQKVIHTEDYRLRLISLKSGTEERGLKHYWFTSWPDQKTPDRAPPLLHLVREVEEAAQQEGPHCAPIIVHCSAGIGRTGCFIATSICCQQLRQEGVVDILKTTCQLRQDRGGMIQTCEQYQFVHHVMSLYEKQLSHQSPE
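material = STEP tyrosine phosphatase | reagent = fluorogenic phosphatase substrate OMFP at 25 µM final | doses = single compound dose of 20 µM, 1% DMSO final | schedule = 20 min reaction, room temperature, in the dark | measured by = fluorescence, 480/540 nm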
SUMO1 PPI mod – SUMO1-SIM interaction modulation; P63165; SUMO1 binding to a labelled peptide, TR-FRET, 1 h; inhibition, % at 20 µM; 360,000 tested, 0.33% active; AID 602429; in the data active = inhibition above about 37%
Target sequence (P63165 whole entry, looked up): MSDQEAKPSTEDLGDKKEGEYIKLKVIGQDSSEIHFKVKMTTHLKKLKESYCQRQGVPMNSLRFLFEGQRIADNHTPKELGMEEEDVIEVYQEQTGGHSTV
Scp-1 inhibitor – blocks human Scp-1 phosphatase activity | Q9GZU7 | Recombinant Scp1, phosphopeptide, malachite green phosphate absorbance | inhibition, % at 20 µM | 340,000 tested, 0.88% active | AID 493091;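 active = inhibition above about 50% at 20 µM, limit read from the data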
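System: SCP-1 catalytic domain; Reagent: Phospho 17-mer peptide substrate; Doses: one concentration, 20 µM, with 1.0% DMSO; Incubation: 45 min room-temperature reaction, 5 min colour, 30 min stabiliser; Signal: Phosphate-binding colour reagent, absorbance read at 630 nm.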
DNMT1 block – inhibitors of human DNMT1; P26358; DNMT1 molecular beacon, Hinp1I cleavage, fluorescence; inhibition (reported as % activation of signal), % at 10 µM; 360,000 tested, 0.83% active; AID 588458; in the data active = inhibition above about 50%
Scp-1 conf – confirmation of human Scp-1 phosphatase inhibitors. shares compounds with Scp-1 inhibitor. recombinant SCP-1 catalytic domain, phosphate release, malachite green absorbance. inhibition, % at 20 µM. 2,500 tested, 61% active. AID 540281
Scp-1 MG ctr – colorimetric interference in Scp-1 counter-screen | shares compounds with Scp-1 inhibitor | Colorimetric interference counterscreen, malachite green absorbance 630 nm | apparent inhibition (interference), % at 20 µM | 2,500 tested, under 10 active | AID 540313;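 note: compounds added after enzyme reaction finished so only phosphate colour detection is probed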
Scp-1 Tm shift – Scp-1 (human) binding by thermal shift | thermal shift relative to vanadate control, % at 40 µM | Recombinant SCP1, Sypro Orange thermal shift Tm | AID 540329 | 1,500 tested, 25% active | shares compounds with Scp-1 inhibitor;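 active = substances whose mean melting-temperature shift, as a percentage of the reference inhibitor's shift, reaches about 5.3%, limit read from the data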
Hits are given with their value.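 Rule for the calls, unless noted: active = inhibition of at least 30% at 20 µM; inactive = the rest.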

Screening CCCc1ccc(C(=O)NC(=O)c2ccccc2O)cc1 returned LMPTP inh inactive, STEP block 48, SUMO1 PPI mod inactive, Scp-1 inhibitor 67, DNMT1 block inactive, Scp-1 conf 89, Scp-1 MG ctr inactive and Scp-1 Tm shift inactive.
`CN1CCN2c3ccccc3CC(C#N)(C#N)C2C1` (centres undefined) gave LMPTP inh inactive, STEP block inactive, SUMO1 PPI mod inactive and DNMT1 block inactive.
For O=C(COC(=O)c1ccc(Cl)c(S(=O)(=O)N2CCCCC2)c1)NCc1ccco1 the results were LMPTP inh inactive, STEP block inactive, SUMO1 PPI mod inactive, Scp-1 inhibitor 71, DNMT1 block inactive, Scp-1 conf 45, Scp-1 MG ctr inactive and Scp-1 Tm shift inactive.
`C[C@@H]1CN([C@@H](C)CO)C(=O)c2cc(NS(C)(=O)=O)ccc2O[C@@H]1CN(C)S(=O)(=O)c1ccccc1` gave LMPTP inh inactive, STEP block inactive, SUMO1 PPI mod inactive, Scp-1 inhibitor 50, DNMT1 block inactive, Scp-1 conf inactive and Scp-1 MG ctr inactive.
Nc1ccc(C(=O)Nc2ccc(Nc3ccncc3)cc2)cc1 was read as LMPTP inh inactive, STEP block inactive, SUMO1 PPI mod inactive, Scp-1 inhibitor inactive and DNMT1 block inactive.
Cc1noc(C)c1NC(=O)N(C)C[C@H]1Oc2c(NC(=O)C3CC3)cccc2C(=O)N([C@H](C)CO)C[C@@H]1C was read as LMPTP inh inactive, STEP block inactive, SUMO1 PPI mod inactive, Scp-1 inhibitor inactive and DNMT1 block inactive.
For COc1cc2c(cc1NC(=O)CSc1ccc(C)cc1)oc1ccccc12 the results were LMPTP inh inactive, STEP block inactive, SUMO1 PPI mod inactive, Scp-1 inhibitor inactive and DNMT1 block inactive.
CC(=O)Oc1ccc(C23c4ccccc4C2(OC(C)=O)c2cc(OC(C)=O)ccc23)cc1 (centres undefined) was read as LMPTP inh inactive, STEP block inactive, SUMO1 PPI mod inactive, Scp-1 inhibitor inactive and DNMT1 block inactive.
`Cc1cc(C(=O)N/N=C/C=C/c2ccc(Br)cc2)n[nH]1` gave LMPTP inh inactive, STEP block inactive, SUMO1 PPI mod inactive, Scp-1 inhibitor 52, DNMT1 block inactive, Scp-1 conf 65, Scp-1 MG ctr inactive and Scp-1 Tm shift inactive.
Screening COc1cccc(-c2cc(C(=O)NC3CC3)c3ccccc3n2)c1 returned LMPTP inh inactive, STEP block inactive, SUMO1 PPI mod inactive, Scp-1 inhibitor inactive and DNMT1 block inactive.
For c1ccc(CCn2nnnc2C(c2cccs2)N2CCN(Cc3ccc4c(c3)OCO4)CC2)cc1 (centres undefined) the results were LMPTP inh inactive, STEP block inactive, SUMO1 PPI mod inactive, Scp-1 inhibitor 67, DNMT1 block inactive, Scp-1 conf inactive and Scp-1 MG ctr inactive.
`CCSc1nc2c([nH]1)c(=O)n(C)c(=S)n2C` gave LMPTP inh inactive, STEP block inactive, SUMO1 PPI mod inactive, Scp-1 inhibitor 61, DNMT1 block inactive, Scp-1 conf 75, Scp-1 MG ctr inactive and Scp-1 Tm shift inactive.
Screening O=C(COC(=O)c1cncc(Br)c1)Nc1nnc(-c2ccccc2)o1 returned LMPTP inh inactive, STEP block inactive, SUMO1 PPI mod inactive, Scp-1 inhibitor 60.2, DNMT1 block inactive, Scp-1 conf 70.6, Scp-1 MG ctr inactive and Scp-1 Tm shift 6.1.
Screening CCOC(=O)C1(C)CCN1C(=O)c1ccc(C(C)(C)C)cc1 (centres undefined) returned LMPTP inh inactive, STEP block inactive, SUMO1 PPI mod inactive and DNMT1 block inactive.
COc1ccccc1-c1csc(C(O)c2ccccc2)n1 (centres undefined) was read as LMPTP inh inactive, STEP block inactive, SUMO1 PPI mod inactive and DNMT1 block inactive.
Screening COc1ccc2nc3cccc(OC)c3nc2c1 returned LMPTP inh inactive, STEP block inactive, SUMO1 PPI mod inactive, Scp-1 inhibitor inactive and DNMT1 block inactive.
Screening CC1CN(S(=O)(=O)c2cc(C(=O)N3CCCCC3C)ccc2Cl)CC(C)O1 (centres undefined) returned LMPTP inh inactive, STEP block inactive, SUMO1 PPI mod inactive, Scp-1 inhibitor inactive and DNMT1 block inactive.
For O=C(CN1C(=O)/C(=C2/SC(=S)N(CCS(=O)(=O)O)C2=O)c2ccccc21)Nc1cccc(Br)c1 the results were LMPTP inh inactive, STEP block 87, SUMO1 PPI mod inactive, Scp-1 inhibitor 82, DNMT1 block inactive, Scp-1 conf 81, Scp-1 MG ctr inactive and Scp-1 Tm shift 16.
C[C@@H]1CN([C@@H](C)CO)C(=O)Cc2cc(NS(=O)(=O)c3cn(C)cn3)ccc2O[C@@H]1CN(C)C(=O)Nc1ccccc1 was read as LMPTP inh inactive, STEP block inactive, SUMO1 PPI mod inactive, Scp-1 inhibitor 88.0, DNMT1 block inactive, Scp-1 conf 61.7, Scp-1 MG ctr inactive and Scp-1 Tm shift inactive.
`CC(NC(=O)/C(C#N)=C/c1ccc(OCC(=O)O)cc1)c1ccccc1` (centres undefined) gave LMPTP inh inactive, STEP block inactive, SUMO1 PPI mod inactive, Scp-1 inhibitor 98, DNMT1 block inactive, Scp-1 conf 40, Scp-1 MG ctr inactive and Scp-1 Tm shift inactive.
C=C(C)C(=O)Nc1cccc(C2=NOC3(C2)C[C@H](C(N)=O)N(C(=O)c2ccccc2C(=O)c2ccccc2)C3)c1 (some centres undefined) was read as LMPTP inh inactive, STEP block inactive, SUMO1 PPI mod 92, Scp-1 inhibitor 84, DNMT1 block 97, Scp-1 conf 78, Scp-1 MG ctr inactive and Scp-1 Tm shift inactive.
C=C1CN(Cc2ccccc2)S(=O)(=O)c2ccccc21 was read as LMPTP inh inactive, STEP block inactive, SUMO1 PPI mod inactive, Scp-1 inhibitor 95, DNMT1 block inactive, Scp-1 conf 68, Scp-1 MG ctr inactive and Scp-1 Tm shift inactive.
Screening CC(=O)N1CCOc2ccc(S(=O)(=O)NCc3ccc(C)cc3)cc21 returned LMPTP inh inactive, STEP block inactive, SUMO1 PPI mod inactive, Scp-1 inhibitor inactive and DNMT1 block inactive.
`O=C(CNC(=O)Cc1ccc(Cl)cc1)NCC(=O)N1CCCCC1` gave LMPTP inh inactive, STEP block inactive, SUMO1 PPI mod inactive, Scp-1 inhibitor 65, DNMT1 block inactive, Scp-1 conf inactive and Scp-1 MG ctr inactive.

Screens: PubChem, Sanford-Burnham Center for Chemical Genomics
